In PMC7262549 (Biochemistry and Biophysics Reports, 2020):
Where two headings read alike, the source gives them in different places.

Key:
Conditions in all cases: 4 mM MgSO4
Sfla (wt) [1] = experiment: luminometry, peak light intensity, Michaelis-Menten fit; format: biochemical, Stenocladius flavipennis
Sfla (wt) [2] = system: Sfla (wt)
Dkum (wt) [3] = system: Dkum (wt)
Pmat (wt) [4] = system: Pmat (wt)
Dkum (wt) [5] = experiment: luminometry, peak light intensity, Michaelis-Menten fit; format: biochemical, Drilaster kumejimensis
Pmat (wt) [6] = experiment: as above; format: biochemical, Pyrocoelia matsumurai kumejimensis
Psag (wt) [7] = experiment: as above; format: biochemical, Pristolycus sagulatus
Psag (wt) [8] = system: Psag (wt)
MALuci2 (wt) = experiment: luminometry, peak light intensity, Michaelis-Menten fit; format: biochemical, Luciola sp.
In short: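 Wild-type luciferase coding sequence from lantern cDNA, expressed from pRSET-B in E. coli JM109(DE3) and Ni-NTA purified. Luciferin Km: 50 μg/mL partially purified enzyme, luciferin 0.6–640 μM. ATP Km: 50 μg/mL purified enzyme, ATP 5–1920 μM. Light emission recorded 10 s at 0.02 s gating on a luminometer. Rate taken as peak intensity; Km from least-squares Michaelis–Menten fit.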

[9] = read-out: Km (luciferin μM), 50 mM Tris-HCl pH 8.0, 2 mM ATP
[10] = read-out: Km (ATP μM), 50 mM Tris-HCl pH 8.0, 1 mM luciferin

Row | SMILES | Km (Sfla (wt) [1]; [9]) | Km (Sfla (wt) [2]; [9]) | Km (Dkum (wt) [3]; [9]) | Km (Pmat (wt) [4]; [9]) | Km (Dkum (wt) [5]; [9]) | Km (Pmat (wt) [6]; [9]) | Km (Psag (wt) [7]; [9]) | Km (Psag (wt) [8]; [9]) | Km (MALuci2 (wt); [9]) | Km (Sfla (wt) [1]; [10]) | Km (Sfla (wt) [2]; [10]) | Km (Dkum (wt) [3]; [10]) | Km (Pmat (wt) [4]; [10]) | Km (Dkum (wt) [5]; [10]) | Km (Pmat (wt) [6]; [10]) | Km (Psag (wt) [7]; [10]) | Km (Psag (wt) [8]; [10]) | Km (MALuci2 (wt); [10])
1 | O=C(O)[C@H]1CSC(c2nc3ccc(O)cc3s2)=N1 [D-luciferin] | 16.6 µM | 6.6 µM | 19.4 µM | 62.2 µM | 60.1 µM | 14.2 µM | 4.9 µM | 222 µM | 4.25 µM | – | – | – | – | – | – | – | – | –
2 | Nc1ncnc2c1ncn2[C@@H]1O[C@H](COP(=O)(O)OP(=O)(O)OP(=O)(O)O)[C@@H](O)[C@H]1O [ATP] | – | – | – | – | – | – | – | – | – | 21.5 µM | 9 µM | 26.8 µM | 98.1 µM | 127 µM | 104 µM | 194 µM | 282 µM | 188 µM
